Experimental findings from PubChem BioAssay AID624074 (Broad Institute, 2012) are described below.

Active and inactive are the calls of the source.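 How the source made its calls: active means fitted curve reaches a 35% growth drop -35 below twice the top tested dose; inactive means activity in the wrong direction, or the rest.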

For the first test, the system named is P. aeruginosa PAK ΔmexAB-oprM growth with EDDHA, OD600, 28 h. The experiment in a line: iron-limited growth inhibition, mexAB-oprM mutant – whole organism, PAK mexAB-OprM mutant, OD600, EDDHA, dry powder, set 4, dose response (AID 624074).
Details: not given
The method, boiled down:
(§1)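 Test system – Pseudomonas aeruginosa PAK with efflux-deficient ΔmexAB-oprM deletion, whole cells · Reagent – 2 µM EDDHA chelator · Dosing – dose series of compound, final 15 nM to 100 µM · Timing – 28 h at 30 °C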
As to `N#CC(c1ccc(Cl)cc1)c1cccc(Cl)n1` (stereo unspecified), the AC35 was 60.3 µM.

`N#CC(c1cccc(Cl)n1)c1ccc(Cl)cc1F` (stereo unspecified): the AC35 was 47.5 µM. Still for that read-out and setting: the figure for `N#CC(c1ccc(Cl)cc1)c1ncccc1Cl` (stereo unspecified) is 56.2 µM. Take `N#CC(c1cccc(C(F)(F)F)n1)c1ccc(Cl)cc1F` (stereo unspecified): the AC35 was 37.8 µM. Still for that read-out and setting: the figure for `N#CC(c1ccc(Cl)cc1)c1cccc(C(F)(F)F)n1` (stereo unspecified) is 29 µM. Still for that read-out and setting: as for `N#CC(c1ccc(Cl)cc1)c1ccc(Cl)cn1` (stereo unspecified), the figure is 72 µM; as for `N#CC(c1ccc(F)cc1)c1cccc(C(F)(F)F)n1` (stereo unspecified), 25.6 µM.

Test system in the next test: not listed separately
The test is described as above. To be noted: P. aeruginosa PAK ΔmexAB-oprM growth with EDDHA, OD600, 28 h; at 100 µM (top of the series). The method, boiled down:
as §1
`COCCNC(C#N)c1ccc(Cl)cc1` (stereo unspecified): the activity change, negative = growth inhibition is -1.19% (inactive). Same read-out and setting: as for `COCCC(C#N)c1ccc(F)cc1` (stereo unspecified), the figure is -11.9% (inactive); as for `CCCCC(c1ccc(Cl)cc1)c1nn[nH]n1` (stereo unspecified), -10.1% (inactive); as for `CCCCC(C#N)c1ccc(F)cn1` (stereo unspecified), -15.7% (inactive).
